Test results reported in ChEMBL document CHEMBL4270668, “Design, Synthesis, Molecular Dynamics Simulation, and Functional Evaluation of a Novel Series of 26RFa Peptide Analogues Containing a Mono- or Polyalkyl Guanidino Arginine Derivative” (J Med Chem, 2018).
Starred links: 1 amine or outer side, 2 acyl side, 3 side chain; linkers in the order of their positions; H or OH if unused. Non-standard residues stand in square brackets, D forms with d. Residues, ends and D or L forms follow the SMILES beside them. X25 = C/N=C(/NCCCC[C@H](N[*:1])C(=O)[*:2])N(C)C; X14 = CCN(CC)C(=N)NCCCC[C@H](N[*:1])C(=O)[*:2]; X18 = C/N=C(/NCC[C@H](N[*:1])C(=O)[*:2])N(C)C; X24 = N=C(NCCCC[C@H](N[*:1])C(=O)[*:2])N1CCC1; X19 = C/N=C(\NC)NCCCC[C@H](N[*:1])C(=O)[*:2]; X8 = CCN(CC)C(=N)NCCC[C@H](N[*:1])C(=O)[*:2]; X5 = CCN(CC)C(=N)NCC[C@H](N[*:1])C(=O)[*:2]; X6 = N=C(NCCC[C@H](N[*:1])C(=O)[*:2])N1CCC1; X13 = C/N=C(\NC)NCC[C@H](N[*:1])C(=O)[*:2]; X10 = CNC(=N)NCCCC[C@H](N[*:1])C(=O)[*:2]; X22 = CCCNC(=N)NCC[C@H](N[*:1])C(=O)[*:2]; X4 = CNC(=N)NCC[C@H](N[*:1])C(=O)[*:2]; Arg(Et) = CCNC(=N)NCCC[C@H](N)C(=O)O; Arg(Me) = CNC(=N)NCCC[C@H](N)C(=O)O

Assays:
[1] = molecular target: T1, Pyroglutamylated RF-amide peptide receptor (Homo sapiens, UniProt Q96P65); assay: Antagonist activity at human QRFPR expressed in CHO cells co-expressing Galpha16 assessed as inhibition of 26RFa-induced Ca2+ mobilization preincubated for 15 mins followed by agonist addition measured after 3 mins by Fluo-4 AM-based scanning fluorometery; format: functional, cell-based
T1 sequence (Q96P65 whole entry): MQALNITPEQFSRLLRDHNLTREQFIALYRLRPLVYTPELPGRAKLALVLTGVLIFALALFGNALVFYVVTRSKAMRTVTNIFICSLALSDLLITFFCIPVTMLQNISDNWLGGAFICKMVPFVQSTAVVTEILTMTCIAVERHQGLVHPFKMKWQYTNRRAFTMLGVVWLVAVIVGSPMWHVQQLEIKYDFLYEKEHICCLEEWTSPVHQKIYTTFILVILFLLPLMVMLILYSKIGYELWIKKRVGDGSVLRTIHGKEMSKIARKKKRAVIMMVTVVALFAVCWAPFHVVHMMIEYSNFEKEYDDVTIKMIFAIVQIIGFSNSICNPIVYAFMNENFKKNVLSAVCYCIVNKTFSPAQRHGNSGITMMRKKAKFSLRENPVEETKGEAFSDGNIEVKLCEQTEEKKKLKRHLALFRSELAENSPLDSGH
How it was run: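 CHO-Gα16-hQRFPR cells loaded 1 h with 2 µM Fluo-4 AM, then incubated 15 min with graded compound. A 10^-7 M final 26RFa pulse was given during recording. Background subtracted, baseline normalized to 100%, peak fluorescence taken per concentration. IC50 from sigmoidal variable-slope fits, ≥3 experiments in triplicate. Maximal effect at 10^-4 M expressed as % inhibition of the 26RFa (10^-7 M) response.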

[2] = molecular target: T1, Pyroglutamylated RF-amide peptide receptor; assay: Agonist activity at human QRFPR expressed in CHO cells co-expressing Galpha16 assessed as increase Ca2+ mobilization after 3 mins by Fluo-4 AM-based scanning fluorometery; format: functional, cell-based
How it was run: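 CHO-Gα16 cells stably expressing human QRFPR, seeded at 40,000 cells/well 24 h ahead. Loaded 1 h with 2 µM Fluo-4 AM plus 0.01% pluronic acid, washed, then 30 min in HBSS with 2.5 mM probenecid and 5 mM HEPES. Compounds added at final 10^-11 to 10^-5 M; fluorescence recorded 3 min on a scanning fluorometer. EC50 from sigmoidal variable-slope fits, ≥3 experiments in triplicate.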

Molecule	IC50 [1] [µM]	EC50 [2] [µM]
CCN(CC)C(=N)NCCCC[C@H](NC(=O)[C@H](Cc1ccccc1)NC(=O)[C@H](CO)NC(=O)[C@H](Cc1ccccc1)NC(=O)CNC(=O)CN)C(=O)N[C@@H](Cc1ccccc1)C(N)=O (H-GGFSF[X14]F-NH2)	> 100	> 100
CNC(=N)NCCC[C@H](NC(=O)[C@H](Cc1ccccc1)NC(=O)[C@H](CO)NC(=O)[C@H](Cc1ccccc1)NC(=O)CNC(=O)CNC(=O)[C@H](CCCCN)NC(=O)[C@H](CCCCN)NC(=O)[C@H](CCCNC(=N)N)NC(=O)[C@H](CO)NC(=O)[C@H](Cc1ccc(O)cc1)NC(=O)CNC(=O)[C@H](CC(N)=O)NC(=O)[C@H](CC(C)C)NC(=O)[C@H](CCC(=O)O)NC(=O)[C@H](CCC(=O)O)NC(=O)[C@H](C)NC(=O)[C@H](CC(C)C)NC(=O)[C@H](CC(N)=O)NC(=O)CNC(=O)[C@H](CC(C)C)NC(=O)[C@@H]1CCCN1C(=O)CNC(=O)[C@H](CO)NC(=O)[C@@H](N)[C@@H](C)O)C(=O)N[C@@H](Cc1ccccc1)C(N)=O (H-TSGPLGNLAEELNGYSRKKGGFSF[Arg(Me)]F-NH2)	–	0.0069
CCN(CC)C(=N)NCCC[C@H](NC(=O)[C@H](Cc1ccccc1)NC(=O)[C@H](CO)NC(=O)[C@H](Cc1ccccc1)NC(=O)CNC(=O)CN)C(=O)N[C@@H](Cc1ccccc1)C(N)=O (H-GGFSF[X8]F-NH2)	> 100	> 100
H-GGFSFRF-NH2	–	1.64
N=C(NCCCC[C@H](NC(=O)[C@H](Cc1ccccc1)NC(=O)[C@H](CO)NC(=O)[C@H](Cc1ccccc1)NC(=O)CNC(=O)CN)C(=O)N[C@@H](Cc1ccccc1)C(N)=O)N1CCC1 (H-GGFSF[X24]F-NH2)	> 100	> 100
C/N=C(\NC)NCCCC[C@H](NC(=O)[C@H](Cc1ccccc1)NC(=O)[C@H](CO)NC(=O)[C@H](Cc1ccccc1)NC(=O)CNC(=O)CN)C(=O)N[C@@H](Cc1ccccc1)C(N)=O (H-GGFSF[X19]F-NH2)	> 100	> 100
N=C(NCCC[C@H](NC(=O)[C@H](Cc1ccccc1)NC(=O)[C@H](CO)NC(=O)[C@H](Cc1ccccc1)NC(=O)CNC(=O)CN)C(=O)N[C@@H](Cc1ccccc1)C(N)=O)N1CCC1 (H-GGFSF[X6]F-NH2)	> 100	> 100
C/N=C(/NCCCC[C@H](NC(=O)[C@H](Cc1ccccc1)NC(=O)[C@H](CO)NC(=O)[C@H](Cc1ccccc1)NC(=O)CNC(=O)CN)C(=O)N[C@@H](Cc1ccccc1)C(N)=O)N(C)C (H-GGFSF[X25]F-NH2)	> 100	> 100
C/N=C(/NCC[C@H](NC(=O)[C@H](Cc1ccccc1)NC(=O)[C@H](CO)NC(=O)[C@H](Cc1ccccc1)NC(=O)CNC(=O)CN)C(=O)N[C@@H](Cc1ccccc1)C(N)=O)N(C)C (H-GGFSF[X18]F-NH2)	> 100	> 100

Continued, values first:

IC50 [1] [µM]	EC50 [2] [µM]	Molecule
–	1.37	CCNC(=N)NCCC[C@H](NC(=O)[C@H](Cc1ccccc1)NC(=O)[C@H](CO)NC(=O)[C@H](Cc1ccccc1)NC(=O)CNC(=O)CN)C(=O)N[C@@H](Cc1ccccc1)C(N)=O (H-GGFSF[Arg(Et)]F-NH2)
> 100	> 100	CNC(=N)NCC[C@H](NC(=O)[C@H](Cc1ccccc1)NC(=O)[C@H](CO)NC(=O)[C@H](Cc1ccccc1)NC(=O)CNC(=O)CN)C(=O)N[C@@H](Cc1ccccc1)C(N)=O (H-GGFSF[X4]F-NH2)
> 100	> 100	CCCNC(=N)NCC[C@H](NC(=O)[C@H](Cc1ccccc1)NC(=O)[C@H](CO)NC(=O)[C@H](Cc1ccccc1)NC(=O)CNC(=O)CN)C(=O)N[C@@H](Cc1ccccc1)C(N)=O (H-GGFSF[X22]F-NH2)
> 100	> 100	CCN(CC)C(=N)NCC[C@H](NC(=O)[C@H](Cc1ccccc1)NC(=O)[C@H](CO)NC(=O)[C@H](Cc1ccccc1)NC(=O)CNC(=O)CN)C(=O)N[C@@H](Cc1ccccc1)C(N)=O (H-GGFSF[X5]F-NH2)
> 100	> 100	CNC(=N)NCCCC[C@H](NC(=O)[C@H](Cc1ccccc1)NC(=O)[C@H](CO)NC(=O)[C@H](Cc1ccccc1)NC(=O)CNC(=O)CN)C(=O)N[C@@H](Cc1ccccc1)C(N)=O (H-GGFSF[X10]F-NH2)
> 100	> 100	C/N=C(\NC)NCC[C@H](NC(=O)[C@H](Cc1ccccc1)NC(=O)[C@H](CO)NC(=O)[C@H](Cc1ccccc1)NC(=O)CNC(=O)CN)C(=O)N[C@@H](Cc1ccccc1)C(N)=O (H-GGFSF[X13]F-NH2)
